From ChEMBL document CHEMBL4130631, “Identification of the Histidine Residue in Vitamin D Receptor That Covalently Binds to Electrophilic Ligands” (J Med Chem, 2018)
Activity calls are given as the source filed them. The rule behind the calls is not given here.

How the values were obtained:
Vitamin D3 receptor = molecular target: T1, Vitamin D3 receptor (Homo sapiens, UniProt P11473); test: Displacement of [3H]-1,25D3 from C-terminal GST-tagged human recombinant VDR LBD expressed in Escherichia coli BL21 (DE3) after 16 hrs by radioligand binding assay
T1 sequence (P11473 whole entry): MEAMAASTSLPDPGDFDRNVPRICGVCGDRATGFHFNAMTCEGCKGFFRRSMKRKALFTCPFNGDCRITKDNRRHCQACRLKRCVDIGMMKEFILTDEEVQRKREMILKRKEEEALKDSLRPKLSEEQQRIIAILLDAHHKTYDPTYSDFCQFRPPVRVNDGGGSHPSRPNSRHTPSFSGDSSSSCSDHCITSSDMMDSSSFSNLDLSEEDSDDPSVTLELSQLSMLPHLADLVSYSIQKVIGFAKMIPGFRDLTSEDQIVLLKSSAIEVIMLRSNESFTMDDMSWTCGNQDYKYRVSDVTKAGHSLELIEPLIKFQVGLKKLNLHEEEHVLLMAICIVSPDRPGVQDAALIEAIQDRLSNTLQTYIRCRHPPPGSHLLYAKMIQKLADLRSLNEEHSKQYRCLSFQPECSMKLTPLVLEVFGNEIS

[1] = molecular target: T2, Vitamin D3 receptor (Homo sapiens) (UniProt P11473); test: Agonist activity at human full-length VDR expressed in African green monkey COS7 cells by osteopontin luciferase reporter gene assay; format: cell-based
T2 sequence (whole entry): T1 sequence (P11473 whole entry)
Summary of the method: (§1)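 Dual luciferase reporter in Cos7 or HEK293 cells cotransfected with full-length human VDR plasmid (pCMX-hVDR), reporter carrying three copies of osteopontin VDRE (SPPx3-TK-Luc) and sea pansy luciferase control (pRL-CMV). Activity normalized to 1,25D3 set as 1: 10−8 M in Cos7, 10−9 M in HEK293.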

[2] = molecular target: T2, Vitamin D3 receptor (Homo sapiens); test: Displacement of [3H]-1,25D3 from C-terminal GST-tagged human recombinant VDR LBD expressed in Escherichia coli BL21 (DE3) after 16 hrs by radioligand binding assay relative to 1,25D3
Summary of the method: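 Competitive binding against [3H]-1,25D3 using human VDR-LBD expressed as C-terminal GST fusion from pGEX-VDR in E. coli BL21; IC50 derived.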

[3] = molecular target: T3, Vitamin D3 receptor (Rattus norvegicus) (UniProt P13053); test: Covalent binding affinity to rat VDR LBD (116 to 423 residues, 165-211 residues) at 5 equivalents after 30 hrs by ESI-MS analysis
T3 sequence (whole entry): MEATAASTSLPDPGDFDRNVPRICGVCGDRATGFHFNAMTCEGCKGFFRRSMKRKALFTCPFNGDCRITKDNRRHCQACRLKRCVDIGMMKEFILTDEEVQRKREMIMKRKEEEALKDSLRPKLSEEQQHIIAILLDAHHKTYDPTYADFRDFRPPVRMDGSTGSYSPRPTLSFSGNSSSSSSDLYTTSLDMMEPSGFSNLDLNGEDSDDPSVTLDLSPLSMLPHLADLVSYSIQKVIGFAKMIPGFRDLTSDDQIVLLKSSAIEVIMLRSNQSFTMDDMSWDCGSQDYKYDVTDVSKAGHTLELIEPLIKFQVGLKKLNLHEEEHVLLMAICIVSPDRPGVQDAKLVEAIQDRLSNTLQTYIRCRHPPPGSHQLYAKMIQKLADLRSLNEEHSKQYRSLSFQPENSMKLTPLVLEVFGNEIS

[4] = molecular target: T2, Vitamin D3 receptor (Homo sapiens); test: Agonist activity at human full-length VDR expressed in HEK293 cells by osteopontin luciferase reporter gene assay; format: cell-based; summary of the method: as §1
[5] = molecular target: T3, Vitamin D3 receptor (Rattus norvegicus); test: Covalent binding affinity to rat VDR LBD (116 to 423 residues, 165-211 residues) at 2 equivalents after 24 hrs by ESI-MS analysis
[6] = molecular target: T3, Vitamin D3 receptor (Rattus norvegicus); test: Covalent binding affinity to rat VDR LBD (116 to 423 residues, 165-211 residues) at 5 equivalents by ESI-MS analysis
Summary of the method: (§2)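 Rat VDR-LBD (residues 116−423, Δ165−211) concentrated in 50 mM ammonium acetate pH 6.5, 10 μM, incubated with 5 equiv ligand at room temperature. Samples sampled over time (up to 6 h, or 24 h), infused at 30 μL/min, analysed by positive-ion ESI-MS, m/z 100−4000. Spectra deconvoluted to unmodified versus ligand-adduct protein mass peaks.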

[7] = molecular target: T3, Vitamin D3 receptor (Rattus norvegicus); test: Covalent binding affinity to rat VDR LBD (116 to 423 residues, 165-211 residues) assessed as covalently modified protein level at 5 equivalents by ESI-MS analysis; details: TDE = time-dependent effect; summary of the method: as §2
[8] = molecular target: T3, Vitamin D3 receptor (Rattus norvegicus); test: Covalent binding affinity to rat VDR LBD (116 to 423 residues, 165-211 residues) assessed as time duration for complete covalent bond formation with protein at 5 equivalents by ESI-MS analysis; summary of the method: as §2
[9] = molecular target: T3, Vitamin D3 receptor (Rattus norvegicus); test: Irreversible covalent binding affinity to rat VDR LBD (116 to 423 residues, 165-211 residues) at 2 equivalents after 24 hrs followed by compound wash out and subsequent addition of 10 equivalents of 1,25D3 and measured after 24 hrs by ESI-MS analysis
Summary of the method: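 Rat VDR-LBD (Δ165−211) incubated with ligand for 24 h; covalent adduct confirmed by ESI-MS, then buffer exchanged to ligand-free buffer and 10 equiv 1,25D3 added. Positive-ion ESI-MS read for retained modified versus exchanged protein peaks.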

IC50 (Vitamin D3 receptor) [nM]	Activity [1]	Ratio IC50 [2]	Activity [3]	Activity [4]	Activity [5]	Activity [6]	Activity [7]	TIME [8] [h]	Activity [9]	SMILES
2.3	Active	0.022	Active	Active						C=C1[C@H](O)CC(=C/C=C2\CCC[C@]3(C)[C@@H]([C@H](C)C(=O)/C=C/C=C/C)CC[C@@H]23)C[C@H]1O
1.1	Active	0.055		Active	Active	Active	Tde	1.5	Active	C=CC(=O)CC[C@@H](C)[C@H]1CC[C@H]2/C(=C/C=C3C[C@@H](O)C(=C)[C@H](O)C3)CCC[C@]12C
1.8	Active	0.034		Active	Active	Active	Tde	3	Active	C=C1[C@H](O)CC(=C/C=C2\CCC[C@]3(C)[C@@H]([C@H](C)CCC(=O)/C=C/C)CC[C@@H]23)C[C@H]1O
